From ChEMBL document CHEMBL1121540, “Synthesis and antibacterial activity of new 1-oxa-1-dethiacephalosporins” (1980)
In brackets after ≈: the same amount, converted by molar mass.

Key:
Type in all cases: functional
Bacillus subtilis = experiment: In vitro minimum inhibitory concentration (MIC) against ATCC 6633 strain of Bacillus subtilis
Procedure, shortened: (§1)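 Agar dilution on heart infusion agar; the MIC is read as the lowest concentration that inhibits growth of the strain.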

Escherichia coli = experiment: In vitro minimum inhibitory concentration (MIC) against NIHJ JC-2 strain of Escherichia coli; procedure, shortened: as §1
Klebsiella pneumoniae = experiment: In vitro minimum inhibitory concentration (MIC) against Klebsiella pneumonia 12; procedure, shortened: as §1
Proteus mirabilis = experiment: In vitro minimum inhibitory concentration (MIC) against Proteus mirabilis 1; procedure, shortened: as §1
Pseudomonas aeruginosa = experiment: In vitro minimum inhibitory concentration (MIC) against NCTC 10490 strain of Pseudomonas aeruginosa; procedure, shortened: as §1
Serratia marcescens = experiment: In vitro minimum inhibitory concentration (MIC) against Serratia marcescens.; procedure, shortened: as §1
Staphylococcus aureus = experiment: In vitro minimum inhibitory concentration (MIC) against 209P JC-1 strain of Staphylococcus aureus; procedure, shortened: as §1

CC(C)O/N=C(\C(=O)N[C@@H]1C(=O)N2C(C(=O)O)=CCO[C@H]12)c1csc(N)n1
MIC (Bacillus subtilis): 50 mg/L (≈ 126 µM) | MIC (Escherichia coli): 0.78 mg/L (≈ 1.97 µM) | MIC (Klebsiella pneumoniae): 0.78 mg/L (≈ 1.97 µM) | MIC (Proteus mirabilis): 0.2 mg/L (≈ 0.506 µM) | MIC (Pseudomonas aeruginosa): 12.5 mg/L (≈ 31.6 µM) | MIC (Serratia marcescens): 25 mg/L (≈ 63.2 µM) | MIC (Staphylococcus aureus): 12.5 mg/L (≈ 31.6 µM)

C#CCO/N=C(\C(=O)N[C@@H]1C(=O)N2C(C(=O)O)=CCO[C@H]12)c1csc(N)n1
MIC (Bacillus subtilis): 25 mg/L (≈ 63.9 µM) | MIC (Escherichia coli): 1.56 mg/L (≈ 3.99 µM) | MIC (Klebsiella pneumoniae): 0.2 mg/L (≈ 0.511 µM) | MIC (Proteus mirabilis): 0.1 mg/L (≈ 0.256 µM) | MIC (Pseudomonas aeruginosa): 400 mg/L (≈ 1020 µM) | MIC (Serratia marcescens): 100 mg/L (≈ 256 µM) | MIC (Staphylococcus aureus): 12.5 mg/L (≈ 31.9 µM)

CCCCO/N=C(\C(=O)N[C@@H]1C(=O)N2C(C(=O)O)=CCO[C@H]12)c1csc(N)n1
MIC (Bacillus subtilis): 50 mg/L (≈ 122 µM) | MIC (Escherichia coli): 0.78 mg/L (≈ 1.91 µM) | MIC (Klebsiella pneumoniae): 3.13 mg/L (≈ 7.64 µM) | MIC (Proteus mirabilis): 0.78 mg/L (≈ 1.91 µM) | MIC (Pseudomonas aeruginosa): 12.5 mg/L (≈ 30.5 µM) | MIC (Serratia marcescens): 100 mg/L (≈ 244 µM) | MIC (Staphylococcus aureus): 12.5 mg/L (≈ 30.5 µM)

CO/N=C(\C(=O)N[C@@H]1C(=O)N2C(C(=O)O)=CCO[C@H]12)c1ccco1
MIC (Bacillus subtilis): 50 mg/L (≈ 149 µM) | MIC (Escherichia coli): 6.25 mg/L (≈ 18.6 µM) | MIC (Klebsiella pneumoniae): 1.56 mg/L (≈ 4.65 µM) | MIC (Proteus mirabilis): 0.78 mg/L (≈ 2.33 µM) | MIC (Pseudomonas aeruginosa): 800 mg/L (≈ 2390 µM) | MIC (Serratia marcescens): 100 mg/L (≈ 298 µM) | MIC (Staphylococcus aureus): 12.5 mg/L (≈ 37.3 µM)

CO/N=C(/C(=O)N[C@@H]1C(=O)N2C(C(=O)O)=CCO[C@H]12)c1csc(N)n1
MIC (Bacillus subtilis): 100 mg/L (≈ 272 µM) | MIC (Escherichia coli): 6.25 mg/L (≈ 17 µM) | MIC (Klebsiella pneumoniae): 1.56 mg/L (≈ 4.25 µM) | MIC (Proteus mirabilis): 3.13 mg/L (≈ 8.52 µM) | MIC (Pseudomonas aeruginosa): 800 mg/L (≈ 2180 µM) | MIC (Serratia marcescens): 100 mg/L (≈ 272 µM) | MIC (Staphylococcus aureus): 12.5 mg/L (≈ 34 µM)

CCO/N=C(\C(=O)N[C@@H]1C(=O)N2C(C(=O)O)=CCO[C@H]12)c1csc(N)n1
MIC (Bacillus subtilis): 50 mg/L (≈ 131 µM) | MIC (Escherichia coli): 0.1 mg/L (≈ 0.262 µM) | MIC (Klebsiella pneumoniae): 0.1 mg/L (≈ 0.262 µM) | MIC (Proteus mirabilis): 0.05 mg/L (≈ 0.131 µM) | MIC (Pseudomonas aeruginosa): 3.13 mg/L (≈ 8.21 µM) | MIC (Serratia marcescens): 12.5 mg/L (≈ 32.8 µM) | MIC (Staphylococcus aureus): 6.25 mg/L (≈ 16.4 µM)

C=CCO/N=C(\C(=O)N[C@@H]1C(=O)N2C(C(=O)O)=CCO[C@H]12)c1csc(N)n1
MIC (Bacillus subtilis): 100 mg/L (≈ 254 µM) | MIC (Escherichia coli): 3.13 mg/L (≈ 7.96 µM) | MIC (Klebsiella pneumoniae): 1.56 mg/L (≈ 3.97 µM) | MIC (Proteus mirabilis): 0.1 mg/L (≈ 0.254 µM) | MIC (Pseudomonas aeruginosa): 50 mg/L (≈ 127 µM) | MIC (Serratia marcescens): 100 mg/L (≈ 254 µM) | MIC (Staphylococcus aureus): 6.25 mg/L (≈ 15.9 µM)

CO/N=C(\C(=O)N[C@@H]1C(=O)N2C(C(=O)O)=CCO[C@H]12)c1ccccc1
MIC (Bacillus subtilis): 25 mg/L (≈ 72.4 µM) | MIC (Escherichia coli): 25 mg/L (≈ 72.4 µM) | MIC (Klebsiella pneumoniae): 12.5 mg/L (≈ 36.2 µM) | MIC (Proteus mirabilis): 6.25 mg/L (≈ 18.1 µM) | MIC (Pseudomonas aeruginosa): 800 mg/L (≈ 2320 µM) | MIC (Serratia marcescens): 100 mg/L (≈ 290 µM) | MIC (Staphylococcus aureus): 1.56 mg/L (≈ 4.52 µM)

CO/N=C(\C(=O)N[C@@H]1C(=O)N2C(C(=O)O)=CCS[C@H]12)c1csc(N)n1 [CEFTIZOXIME]
MIC (Bacillus subtilis): 25 mg/L (≈ 65.2 µM) | MIC (Escherichia coli): 0.05 mg/L (≈ 0.13 µM) | MIC (Klebsiella pneumoniae): 0.05 mg/L (≈ 0.13 µM) | MIC (Proteus mirabilis): 0.025 mg/L (≈ 0.0652 µM) | MIC (Pseudomonas aeruginosa): 25 mg/L (≈ 65.2 µM) | MIC (Serratia marcescens): 50 mg/L (≈ 130 µM) | MIC (Staphylococcus aureus): 6.25 mg/L (≈ 16.3 µM)

CO/N=C(\C(=O)N[C@@H]1C(=O)N2C(C(=O)O)=CCO[C@H]12)c1csc(N)n1
MIC (Bacillus subtilis): 100 mg/L (≈ 272 µM) | MIC (Escherichia coli): 0.2 mg/L (≈ 0.544 µM) | MIC (Klebsiella pneumoniae): 0.78 mg/L (≈ 2.12 µM) | MIC (Proteus mirabilis): 0.2 mg/L (≈ 0.544 µM) | MIC (Pseudomonas aeruginosa): 800 mg/L (≈ 2180 µM) | MIC (Serratia marcescens): 100 mg/L (≈ 272 µM) | MIC (Staphylococcus aureus): 25 mg/L (≈ 68.1 µM)
